Laboratory results: ChEMBL document CHEMBL4033651, “Exploration of flexible phenylpropylurea scaffold as novel cardiac myosin activators for the treatment of systolic heart failure” (Eur J Med Chem, 2017)

Experiments:
Bos taurus = organism: Bos taurus; assay: Activation of actin-stimulated bovine cardiac myosin S1 fragment ATPase activity in sarcomere at 10 uM after 10 mins by spectrophotometric analysis
Summary of the method: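 Bovine cardiac S1 myosin with actin thin filament complex at pCa 6.5, in 20 mM Tris HCl pH 7.5, 15 mM KCl, 6 mM MgCl2, 1 mM ATP. Compound at 10 μM, 10 min at room temperature. Stopped with Cytophos reagent; liberated phosphate read at 650 nm. % activity calculated relative to DMSO negative control, blank-corrected.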

Rattus norvegicus [1] = assay: Positive inotropic activity in Sprague-Dawley rat heart assessed as left ventricle fractional shortening at 2 to 16 ug/kg/min for 3 mins by echocardiographic analysis; type: functional
Summary of the method: (§1)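 Seven-week-old male Sprague-Dawley rats under 1.5 % isoflurane via nosecone. Drug given through a right internal jugular vein central line. Left ventricular fractional shortening and ejection fraction measured by echocardiography with and without sample, expressed as % increase.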

Rattus norvegicus [2] = assay: Positive inotropic activity in Sprague-Dawley rat heart assessed as ejection fraction at 2 to 16 ug/kg/min for 3 mins by echocardiographic analysis; type: functional; summary of the method: as §1
Oryctolagus cuniculus = organism: Oryctolagus cuniculus; assay: Activation of actin-stimulated rabbit psoas skeletal muscle myosin S1 fragment ATPase activity at 100 uM after 10 mins by spectrophotometric analysis
Summary of the method: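 Rabbit skeletal S1 myosin with actin thin filament complex at pCa 6.5, in 20 mM Tris HCl pH 7.5, 15 mM KCl, 6 mM MgCl2, 1 mM ATP. Compound at single 100 uM dose, 10 min at room temperature. Cytophos stop; phosphate read at 650 nm. % activity versus blank-corrected DMSO control.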

Gallus gallus = organism: Gallus gallus; assay: Activation of actin-stimulated chicken gizzard smooth muscle myosin S1 fragment ATPase activity at 100 uM after 10 mins by spectrophotometric analysis
Summary of the method: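 Chicken gizzard smooth muscle S1 myosin with actin plus tropomyosin at pCa 6.5, in 20 mM Tris HCl pH 7.5, 15 mM KCl, 6 mM MgCl2, 1 mM ATP. Compound at single 100 uM dose, 10 min at room temperature. Cytophos stop; phosphate read at 650 nm. % activity versus blank-corrected DMSO control.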

Rattus norvegicus [3] = assay: Positive inotropic activity in Sprague-Dawley rat heart assessed as heart rate at 4 ug/kg/min for 3 mins by echocardiographic analysis (reference value: 281 to 347 bpm); type: functional
Rattus norvegicus [4] = assay: Positive inotropic activity in Sprague-Dawley rat heart assessed as heart rate at 8 ug/kg/min for 3 mins by echocardiographic analysis (reference value: 281 to 347 bpm); type: functional
Rattus norvegicus [5] = assay: Positive inotropic activity in Sprague-Dawley rat heart assessed as heart rate at 16 ug/kg/min for 3 mins by echocardiographic analysis (reference value: 281 to 347 bpm); type: functional
Rattus norvegicus [6] = assay: Positive inotropic activity in Sprague-Dawley rat heart assessed as left ventricular internal diameter end systole at 4 ug/kg/min for 3 mins by echocardiographic analysis (reference value: 2.50 to 4.78 mm); type: functional
Summary of the method: (§2)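 Male Sprague-Dawley rats, seven weeks old, anaesthetised with 1.5 % isoflurane given by nosecone. Compound infused through the right internal jugular vein, used as a central venous line. Left ventricular dimensions measured by echocardiography.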

Rattus norvegicus [7] = assay: Positive inotropic activity in Sprague-Dawley rat heart assessed as left ventricular internal diameter end systole at 8 ug/kg/min for 3 mins by echocardiographic analysis (reference value: 2.50 to 4.78 mm); type: functional; summary of the method: as §2
Rattus norvegicus [8] = assay: Positive inotropic activity in Sprague-Dawley rat heart assessed as left ventricular internal diameter end systole at 16 ug/kg/min for 3 mins by echocardiographic analysis (reference value: 2.50 to 4.78 mm); type: functional; summary of the method: as §2
Rattus norvegicus [9] = assay: Positive inotropic activity in Sprague-Dawley rat heart assessed as left ventricular internal diameter end diastole at 4 ug/kg/min for 3 mins by echocardiographic analysis (reference value: 5.66 to 7.80 mm); type: functional; summary of the method: as §2
Rattus norvegicus [10] = assay: Positive inotropic activity in Sprague-Dawley rat heart assessed as left ventricular internal diameter end diastole at 16 ug/kg/min for 3 mins by echocardiographic analysis (reference value: 5.66 to 7.80 mm); type: functional
Rattus norvegicus [11] = assay: Positive inotropic activity in Sprague-Dawley rat heart assessed as left ventricular posterior wall thickness end systole at 4 ug/kg/min for 3 mins by echocardiographic analysis (reference value: 2.07 to 2.46 mm); type: functional; summary of the method: as §2
Rattus norvegicus [12] = assay: Positive inotropic activity in Sprague-Dawley rat heart assessed as left ventricular posterior wall thickness end systole at 8 ug/kg/min for 3 mins by echocardiographic analysis (reference value: 2.07 to 2.46 mm); type: functional; summary of the method: as §2
Rattus norvegicus [13] = assay: Positive inotropic activity in Sprague-Dawley rat heart assessed as left ventricular posterior wall thickness end systole at 16 ug/kg/min for 3 mins by echocardiographic analysis (reference value: 2.07 to 2.46 mm); type: functional; summary of the method: as §2
Rattus norvegicus [14] = assay: Positive inotropic activity in Sprague-Dawley rat heart assessed as left ventricular posterior wall thickness end diastole at 4 ug/kg/min for 3 mins by echocardiographic analysis (reference value: 0.88 to 1.54 mm); type: functional; summary of the method: as §2
Rattus norvegicus [15] = assay: Positive inotropic activity in Sprague-Dawley rat heart assessed as left ventricular posterior wall thickness end diastole at 8 ug/kg/min for 3 mins by echocardiographic analysis (reference value: 0.88 to 1.54 mm); type: functional; summary of the method: as §2
Rattus norvegicus [16] = assay: Positive inotropic activity in Sprague-Dawley rat heart assessed as left ventricular posterior wall thickness end diastole at 16 ug/kg/min for 3 mins by echocardiographic analysis (reference value: 0.88 to 1.54 mm); type: functional; summary of the method: as §2
Rattus norvegicus [17] = assay: Positive inotropic activity in Sprague-Dawley rat heart assessed as ejection fraction at 8 ug/kg/min for 3 mins by echocardiographic analysis (reference value: 67.16 to 85.81%); type: functional; summary of the method: as §1
Rattus norvegicus [18] = assay: Positive inotropic activity in Sprague-Dawley rat heart assessed as ejection fraction at 16 ug/kg/min for 3 mins by echocardiographic analysis (reference value: 67.16 to 85.81%); type: functional; summary of the method: as §1
Rattus norvegicus [19] = assay: Positive inotropic activity in Sprague-Dawley rat heart assessed as fractional shortening at 8 ug/kg/min for 3 mins by echocardiographic analysis (reference value: 38.60 to 55.81%); type: functional; summary of the method: as §1
Rattus norvegicus [20] = assay: Positive inotropic activity in Sprague-Dawley rat heart assessed as fractional shortening at 16 ug/kg/min for 3 mins by echocardiographic analysis (reference value: 38.60 to 55.81%); type: functional; summary of the method: as §1
Rattus norvegicus [21] = assay: Effect on hemodynamic parameters in Sprague-Dawley rat heart assessed as end-diastolic pressure at 8 ug/kg/min (reference value: 7.68 to 9.83 mmHg); type: functional
Rattus norvegicus [22] = assay: Effect on hemodynamic parameters in Sprague-Dawley rat heart assessed as end-diastolic pressure at 16 ug/kg/min (reference value: 7.68 to 9.64 mmHg); type: functional
Rattus norvegicus [23] = assay: Effect on hemodynamic parameters in Sprague-Dawley rat heart assessed as dPdT max at 8 ug/kg/min (reference value: 4162 to 5214 mmHg/s); type: functional
Rattus norvegicus [24] = assay: Effect on hemodynamic parameters in Sprague-Dawley rat heart assessed as dPdT min at 8 ug/kg/min (reference value: -5462 to -4611 mmHg/s); type: functional
Rattus norvegicus [25] = assay: Effect on hemodynamic parameters in Sprague-Dawley rat heart assessed as dPdT min at 16 ug/kg/min (reference value: -5462 to -4611 mmHg/s); type: functional
Rattus norvegicus [26] = assay: Effect on hemodynamic parameters in Sprague-Dawley rat heart assessed as heart rate at 16 ug/kg/min (reference value: 274 to 322 bpm); type: functional

Activity (Bos taurus)	Activity (Oryctolagus cuniculus)	Activity (Gallus gallus)	SMILES	Activity (Rattus norvegicus [1])	Activity (Rattus norvegicus [2])	Activity (Rattus norvegicus [3])	Activity (Rattus norvegicus [4])	Activity (Rattus norvegicus [5])	Activity (Rattus norvegicus [6])	Activity (Rattus norvegicus [7])	Activity (Rattus norvegicus [8])	Activity (Rattus norvegicus [9])	Activity (Rattus norvegicus [10])	Activity (Rattus norvegicus [11])	Activity (Rattus norvegicus [12])	Activity (Rattus norvegicus [13])	Activity (Rattus norvegicus [14])	Activity (Rattus norvegicus [15])	Activity (Rattus norvegicus [16])	Activity (Rattus norvegicus [17])	also measured
53.3%	1.4%	-3.7%	O=C(NCCCc1ccccc1)NCc1ccccc1	30.04%	18.27%	395 bpm	412 bpm	412 bpm	3.03 mm	1.58 mm	1.58 mm	5.57 mm	5.57 mm	2.24 mm	2.68 mm	3.03 mm	1.62 mm	1.49 mm	1.71 mm	96.1%	Activity (Rattus norvegicus [18]): 95.44%; Activity (Rattus norvegicus [19]): 73.53%; Activity (Rattus norvegicus [20]): 71.65%; Activity (Rattus norvegicus [21]): 10.71 mmHg; Activity (Rattus norvegicus [22]): 11.33 mmHg; Activity (Rattus norvegicus [23]): 4644 mmHg/s; Activity (Rattus norvegicus [24]): -5583 mmHg/s; Activity (Rattus norvegicus [25]): -5405 mmHg/s; Activity (Rattus norvegicus [26]): 272 bpm
58%	2.8%	-5.5%	COC(=O)N1CCN(Cc2cccc(NC(=O)Nc3ccc(C)nc3)c2F)CC1 [OMECAMTIV MECARBIL]	20.32%	13.35%	368 bpm	370 bpm	367 bpm	2.63 mm	2.33 mm	2.55 mm	6.41 mm	6.5 mm	2.81 mm	2.68 mm	2.77 mm	1.36 mm	1.23 mm	1.36 mm	89.52%	Activity (Rattus norvegicus [18]): 89.17%; Activity (Rattus norvegicus [19]): 61.03%; Activity (Rattus norvegicus [20]): 60.81%; Activity (Rattus norvegicus [21]): 6.21 mmHg; Activity (Rattus norvegicus [22]): 6.46 mmHg; Activity (Rattus norvegicus [23]): 6143 mmHg/s; Activity (Rattus norvegicus [24]): -5547 mmHg/s; Activity (Rattus norvegicus [25]): -6342 mmHg/s; Activity (Rattus norvegicus [26]): 297 bpm
